Results: ChEMBL document CHEMBL4689842, “EUbOPEN Chemogenomics Library wave 1” (2021)

Test system: HEK-293T
Assay: Multiplex assay against HEK293T;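 on Population Tubulin-Different-Phenotype (%): share of the cells with healthy nuclei that show this phenotype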
Assay type: toxicity, cell-based
Details: human
In short: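 At seeding, live cells were stained with Hoechst33342, BioTracker Green Microtubule Cytoskeleton Dye, MitoTracker Red and Annexin V Alexa Fluor 680. After compound addition they were imaged on a CQ1 microscope at 37°C and 5% CO2, and CellPathfinder machine-learning gating sorted them into Hoechst high-intensity objects or normal cells, with normal cells further split into healthy, pyknosed or fragmented nuclei and pyknosed cells into mitotic or apoptotic. Tubulin, mitochondrial-mass and membrane-permeability phenotypes are given as per cents of cells with healthy nuclei.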

[1] = 12 h, 1 µM, compound concentration 1 uM, replicate 1
[2] = 12 h, 1 µM, compound concentration 1 uM, replicate 2
[3] = 12 h, 10 µM, compound concentration 10 uM, replicate 1
[4] = 12 h, 10 µM, compound concentration 10 uM, replicate 2
[5] = 24 h, 1 µM, compound concentration 1 uM, replicate 1
[6] = 24 h, 1 µM, compound concentration 1 uM, replicate 2
[7] = 24 h, 10 µM, compound concentration 10 uM, replicate 1
[8] = 24 h, 10 µM, compound concentration 10 uM, replicate 2

O=c1[nH]c2ccccc2n1C1CCN(Cc2ccc(-c3[nH]c4cc5ncnc5cc4nc3-c3ccccc3)cc2)CC1
Population Apoptotic (%) [1]: 16% | Population Fragmented Nuclei (%) [1]: 13% | Population Healthy Nuclei (%) [1]: 69% | Population Hoechst High Intensity Objects (%) [1]: 7% | Population Membrane Permeable-Phenotype (%) [1]: 7% | Population Mitochondria Different-Phenotype (%) [1]: 3% | Population Mitotic Cells (%) [1]: 83% | Population Normal (%) [1]: 92% | Population Pyknosed Nuclei (%) [1]: 16% | Population Tubulin-Different-Phenotype (%) [1]: 6% | Total Cell Count [1]: 646 | Population Apoptotic (%) [2]: 10% | Population Fragmented Nuclei (%) [2]: 5% | Population Healthy Nuclei (%) [2]: 89% | Population Hoechst High Intensity Objects (%) [2]: 2% | Population Membrane Permeable-Phenotype (%) [2]: 5% | Population Mitochondria Different-Phenotype (%) [2]: 23% | Population Mitotic Cells (%) [2]: 90% | Population Normal (%) [2]: 97% | Population Pyknosed Nuclei (%) [2]: 5% | Population Tubulin-Different-Phenotype (%) [2]: 43% | Total Cell Count [2]: 1621 | Population Apoptotic (%) [3]: 38% | Population Fragmented Nuclei (%) [3]: 10% | Population Healthy Nuclei (%) [3]: 50% | Population Hoechst High Intensity Objects (%) [3]: 20% | Population Membrane Permeable-Phenotype (%) [3]: 22% | Population Mitochondria Different-Phenotype (%) [3]: 40% | Population Mitotic Cells (%) [3]: 61% | Population Normal (%) [3]: 79% | Population Pyknosed Nuclei (%) [3]: 39% | Population Tubulin-Different-Phenotype (%) [3]: 91% | Total Cell Count [3]: 661 | Population Apoptotic (%) [4]: 24% | Population Fragmented Nuclei (%) [4]: 2% | Population Healthy Nuclei (%) [4]: 71% | Population Hoechst High Intensity Objects (%) [4]: 13% | Population Membrane Permeable-Phenotype (%) [4]: 13% | Population Mitochondria Different-Phenotype (%) [4]: 51% | Population Mitotic Cells (%) [4]: 75% | Population Normal (%) [4]: 86% | Population Pyknosed Nuclei (%) [4]: 25% | Population Tubulin-Different-Phenotype (%) [4]: 86% | Total Cell Count [4]: 974 | Population Apoptotic (%) [5]: 11% | Population Fragmented Nuclei (%) [5]: 14% | Population Hoechst High Intensity Objects (%) [5]: 6% | Population Membrane Permeable-Phenotype (%) [5]: 17% | Population Mitochondria Different-Phenotype (%) [5]: 3% | Population Mitotic Cells (%) [5]: 88% | Population Normal (%) [5]: 93% | Population Pyknosed Nuclei (%) [5]: 5% | Population Tubulin-Different-Phenotype (%) [5]: 14% | Total Cell Count [5]: 776 | Population Apoptotic (%) [6]: 7% | Population Fragmented Nuclei (%) [6]: 17% | Population Healthy Nuclei (%) [6]: 79% | Population Hoechst High Intensity Objects (%) [6]: 4% | Population Membrane Permeable-Phenotype (%) [6]: 14% | Population Mitochondria Different-Phenotype (%) [6]: 6% | Population Mitotic Cells (%) [6]: 92% | Population Normal (%) [6]: 95% | Population Pyknosed Nuclei (%) [6]: 3% | Population Tubulin-Different-Phenotype (%) [6]: 52% | Total Cell Count [6]: 2517 | Population Apoptotic (%) [7]: 54% | Population Fragmented Nuclei (%) [7]: 12% | Population Healthy Nuclei (%) [7]: 56% | Population Hoechst High Intensity Objects (%) [7]: 31% | Population Membrane Permeable-Phenotype (%) [7]: 9% | Population Mitochondria Different-Phenotype (%) [7]: 70% | Population Mitotic Cells (%) [7]: 45% | Population Normal (%) [7]: 68% | Population Pyknosed Nuclei (%) [7]: 31% | Population Tubulin-Different-Phenotype (%) [7]: 83% | Total Cell Count [7]: 612 | Population Apoptotic (%) [8]: 28% | Population Fragmented Nuclei (%) [8]: 2% | Population Healthy Nuclei (%) [8]: 71% | Population Hoechst High Intensity Objects (%) [8]: 23% | Population Membrane Permeable-Phenotype (%) [8]: 6% | Population Mitochondria Different-Phenotype (%) [8]: 67% | Population Mitotic Cells (%) [8]: 71% | Population Normal (%) [8]: 76% | Population Pyknosed Nuclei (%) [8]: 26% | Population Tubulin-Different-Phenotype (%) [8]: 72% | Total Cell Count [8]: 883
